# Source: PubChem
# ANO1 block: mouse TMEM16A channel inhibition, primary screen. Q8BHY3. HEK293 TMEM16A/YFP iodide influx fluorescence, ionomycin. normalized B-score (activity score, 25-100; higher = stronger inhibition) at 10 µM. actives 1.2% (n = 310,000). AID 588511;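 active = ratio plate-corrected score three or more library SD toward inhibition, starting fluorescence score within five deviations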;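 also: score derived from kinetic fluorescence span divided by baseline fluorescence per well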
# IMP-1 inh: blocks Pseudomonas aeruginosa IMP-1 metallo-beta-lactamase. purified IMP-1, nitrocefin hydrolysis, epi-absorbance fluorescence. inhibition, % at 5.6 µM. actives 0.45% (n = 290,000). AID 1556;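 active = inhibition above the mean plus 3 SD of all compounds in the same screening run, cut at about 4.5% in these data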
#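 System: Purified IMP-1 | Read-out basis: Percent enzyme inhibition | Controls: IMP-1 with DMSO as 0%, enzyme-free DMSO as 100% | Replicates: One well per compound | Doses: 5.6 µM nominal single concentration | Detection: Epi-absorbance fluorescence, 480 nm excitation, 530 nm emission | Incubation: 25 °C, 15 min preincubation, 25 min reaction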
# VIM-2 inh: inhibitors of Pseudomonas aeruginosa VIM-2 metallo-beta-lactamase; purified VIM-2, nitrocefin hydrolysis, epi-absorbance fluorescence; inhibition, % at 5.6 µM; AID 1527; actives 0.89% (n = 290,000);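 active = inhibition above the mean of all tested compounds plus 3 SD, cutoff set per screening run, cut at about 7.5% in these data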;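 also: red hydrolysis product quenches plate fluorescence so inhibitors raise well fluorescence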
# CHT block: inhibits the human high affinity choline transporter. Q9GZV3. CHT-expressing cells, membrane potential dye, choline response; active compounds read low. B-score at 10 µM. actives 0.86% (n = 310,000);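 active = B-score over 3 SD under the library average, and starting fluorescence ratio not unusually high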;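 also: choline stimulus applied at its EC90 after an EC20 pre-addition; B-score computed on integrated fluorescence ratio after choline addition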
# Target sequence (Q9GZV3 whole entry, looked up): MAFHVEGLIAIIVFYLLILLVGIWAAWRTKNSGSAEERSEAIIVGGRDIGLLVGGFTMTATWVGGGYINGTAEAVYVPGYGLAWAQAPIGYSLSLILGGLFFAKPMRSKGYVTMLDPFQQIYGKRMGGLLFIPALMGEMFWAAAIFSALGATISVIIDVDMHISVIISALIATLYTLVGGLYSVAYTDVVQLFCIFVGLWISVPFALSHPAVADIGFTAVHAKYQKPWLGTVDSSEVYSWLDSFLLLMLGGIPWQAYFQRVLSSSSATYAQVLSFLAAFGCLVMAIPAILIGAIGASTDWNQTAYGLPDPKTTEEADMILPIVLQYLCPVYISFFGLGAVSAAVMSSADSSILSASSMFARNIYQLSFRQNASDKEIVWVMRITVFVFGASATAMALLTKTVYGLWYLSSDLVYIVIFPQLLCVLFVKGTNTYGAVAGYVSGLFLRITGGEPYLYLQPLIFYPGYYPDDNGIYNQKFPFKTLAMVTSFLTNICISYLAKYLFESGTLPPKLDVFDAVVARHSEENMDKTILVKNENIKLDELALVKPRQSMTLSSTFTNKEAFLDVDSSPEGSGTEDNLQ
# CHT PAM: allosteric activators of human choline transporter CHT | B-score at 10 µM | Q9GZV3 | actives 0.49% (n = 310,000) | CHT-expressing cells, membrane potential dye, choline EC20; active compounds read high; LV-AA mutant CHT in HEK293 cells;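 active = initial fluorescence not abnormally high and integrated response B-score, plate-corrected, over 3 SD above library mean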
# TMEM16A act: mouse TMEM16A channel activation, primary screen; HEK293 TMEM16A/YFP-H148Q/I152L, iodide quench fluorescence; active compounds read low; B-score at 10 µM; actives 0.3% (n = 340,000); AID 623877;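 active = fluorescence-ratio B-score plate-corrected deviation score at least 3 library SD below zero, with starting fluorescence score within 5 deviations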;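 also: channel opened by trigger with iodide after compound preincubation; score built on the fluorescence ratio of max minus min over baseline; more negative score means more quench and so TMEM16A activation or potentiation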
# CHT act confirm: human CHT activation, confirmatory screen | CHT-expressing cells, membrane potential dye fluorescence (FDSS); % of choline EC20–EC90 response window; HEK293 expressing CHT LV-AA mutant; choline added at its EC20 | actives 91% (n = 2,500) | AID 504833 | shares compounds with CHT PAM | activation, % at 10 µM;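 active = primary screen active, with duplicate mean activation above negative control mean plus 3 SD, cut at about 11% in these data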
# HEK293 MP dye: CHT activator counter-screen hit in parental HEK293 cells | shares compounds with CHT PAM | membrane potential dye fluorescence (FDSS); measured after EC20 choline addition | ratio readout change at 10 µM, hits read low | actives 62% (n = 2,500) | AID 623908;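 active = duplicate-averaged ratio beyond 3 SD from buffer wells, up or down, though filed actives are nearly all decreases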
# Numbers stand for hits; – = inactive; · = not tested or not shown. Compounds with a hit are over-represented: about 3.4% of the library has one in this group of screens.
SMILES,ANO1 block,IMP-1 inh,VIM-2 inh,CHT block,CHT PAM,TMEM16A act,CHT act confirm,HEK293 MP dye
O=C(Nc1ccccn1)c1cccc(S(=O)(=O)N2CCc3ccccc3C2)c1,–,·,·,–,–,–,·,·
CC1(C)CCCC2=C1CC1C(=O)N(O)C(=O)C1C2 (configuration not stated),–,–,–,–,–,–,·,·
CCN1CCCC1CNC(=O)COc1cc(=O)n(C)c2ccccc12 (configuration not stated),–,–,–,–,7.2,–,43,-39
COCC(=O)n1nc(NCc2ccc(OC)cc2)nc1NCc1ccc(OC)cc1,–,–,–,–,–,–,10.1,–
Brc1ccc2nc(-c3cccs3)c(NCC3CCCO3)n2c1 (configuration not stated),–,–,–,–,6.66,–,–,–
CCN1CCCC1CNC(=O)CSc1cc(=O)n(C)c2cc(Cl)ccc12 (configuration not stated),–,–,–,–,–,–,50,-34
c1ccc(C[n+]2ccc3ccccc3c2)cc1,–,·,·,–,6.3,–,43,-48
CCOC(=O)c1nc2cc3n(c(CC(C)C)c-2c1C)CC(C)=C3C,–,–,–,–,–,–,44,-40
C=CCn1c[n+](CC(=O)c2ccc(Br)s2)c2ccccc21,–,–,–,–,–,–,45,-27
COc1ccc(C)cc1NC(=O)CSc1ccc(-c2ccco2)nn1,–,–,–,–,–,–,·,·
CCC1CSC(=Nc2ccc(C)cc2)N1C(=O)CN1C(=O)NC2(CCCC2)C1=O (configuration not stated),–,–,–,–,–,–,·,·
CSc1ccccc1C(=O)N(C)C(c1ccccc1)c1ccccc1,–,–,–,–,–,–,45,–
C=C(C)CN(CC)C(=O)CSc1ccc(S(=O)(=O)N2CCN(C)CC2)cn1,·,·,·,·,·,–,·,·
Nc1c(-c2cccc([N+](=O)[O-])c2)nc2ccccn12,–,–,–,–,–,–,52.9,-50.5
NC(=O)c1nn(CC(=O)Nc2cccc(S(=O)(=O)N3CCCC3)c2)c(=O)c2ccccc12,·,·,·,·,·,–,·,·
Fc1ccc(Cn2nnnc2C(c2cccs2)N2CCN(C3CCCCC3)CC2)cc1 (configuration not stated),–,–,–,–,–,–,40,-25
COc1ccc(CNC(=S)Nc2ccc3nc(N4CCN(C)CC4)cc(C)c3c2)cc1,–,–,–,–,6.3,–,32,-37
CCc1cccc(CC)c1-n1c(SCC(=O)N2CCc3ccccc3C2)nnc1-c1cccnc1,–,–,–,–,–,–,–,–
COc1ccccc1CNc1nc2ccccc2n1CCN1CCCCC1,–,–,–,–,6.3,–,40,-22
CC(CC12CC3CC(CC(C3)C1)C2)NCc1ccccc1O (configuration not stated),–,–,–,–,–,–,–,–
CCOC(=O)c1cnc2ccc(OCC)cc2c1N(C)Cc1ccccc1,–,–,–,–,9.6,–,41.2,–
CCn1c(=O)c2cc(C(=O)NCC(OC)OC)sc2c2ccccc21,–,–,–,–,–,–,·,·
CCSc1ccc2cc(OC)ccc2[n+]1CC,–,–,–,–,6.3,–,40,-54
C=CCn1c(SC2CCOC2=O)nc2sc(C)c(C)c2c1=O (configuration not stated),–,–,–,–,–,–,·,·
COc1cc(OC)c([N+](=O)[O-])cc1/C=N/NC(=O)c1ccncc1,–,–,–,–,–,–,37,-38
SMILES,ANO1 block,IMP-1 inh,VIM-2 inh,CHT block,CHT PAM,TMEM16A act,CHT act confirm,HEK293 MP dye
COc1cccc(Cl)c1NC(=O)N1CCN(c2cc(C)nc3ccccc23)CC1,–,–,–,–,6.7,–,42,-50
COc1ccc(OC)c2nc(-c3ccncc3)ccc12,–,–,–,–,–,·,52,-52
COc1ccc2nc(C)cc(N3CCOCC3)c2c1,–,–,–,–,–,–,68,-81
O=C(Nc1ccc2nc(SCc3ccc(Cl)cc3)sc2c1)c1ccccc1C(=O)N1CCOCC1,–,–,–,–,–,–,46.3,–
COc1ccccc1-c1c(-c2ccc(OCC(=O)NN)cc2O)n[nH]c1C(F)(F)F,–,–,–,–,–,–,·,·
CC1(C)C(=O)Nc2ccccc2N1C(=O)COC(=O)c1ccc(Cl)c(S(=O)(=O)NCc2ccccc2)c1,–,–,–,–,–,–,12,–
COc1ccc(C(C)=O)cc1CSc1nnc2c(Cl)cc(Cl)cn12,–,–,–,–,9.57,–,84.5,-88.8
C=CCOC(=O)c1ccc(-n2cncn2)nc1,–,–,–,–,–,–,21,–
O=C(NN1C(=O)C2C3c4ccccc4C(c4ccccc43)[C@@H]2C1=O)c1ccccc1 (some centres not stated),–,–,–,–,–,–,·,·
CC[C@@H](C)[C@H](CN[C@H](CNC)C(C)C)NC[C@@H](C)c1ccc(CC(C)C)cc1,–,–,–,–,–,–,–,–
CN(C)C(=O)c1ccc(-c2cc3onc(-c4ccccc4)c3c(=O)n2C)cc1,·,·,·,·,·,–,·,·
O=C1NC2(CCCCC2)CO1,–,–,–,–,–,–,·,·
CCC(=O)Nc1cccc(-c2cn3ccccc3n2)c1,–,–,–,–,–,–,45.0,-41.5
COc1cccc(C(=O)NC(C)c2cccc3ccccc23)c1OC (configuration not stated),–,–,–,–,–,–,·,·
CCCCN(C)CCNC(=O)C1CCN(S(=O)(=O)c2cccc3nsnc23)CC1,–,–,–,–,–,–,·,·
COc1ccc(C2Nc3ccccc3C(=O)N2c2ccc(C)cc2)cc1Cn1cc([N+](=O)[O-])cn1 (configuration not stated),–,–,–,–,–,–,·,·
Cc1cc(C)n(CCNC(=O)CC2C(=O)NCCN2CC2CCCCC2)n1 (configuration not stated),–,–,–,–,–,–,·,·
COc1ccccc1CNC(=O)COc1cc2c(c3oc(=O)cc(C)c13)CCC(C)(C)O2,–,–,–,–,–,–,24,–
C=CCOc1ccc(CN(C)CC(O)COc2cccc3ccccc23)cc1 (configuration not stated),–,–,–,–,–,–,·,·
